Activity calls are given as the source filed them. No cut-off for these calls is given here.
How the values were obtained:
Assay type in all cases: cell-based
[1] = biological target: T1, Protein cereblon/von Hippel-Lindau disease tumor suppressor (Homo sapiens, UniProt P40337+Q96SW2); assay: Protac activity at VHL/CRBN in human HeLa cells assessed as CRBN protein abundance at 10 nM after 4 hrs by Western blot analysis relative to DMSO
Outline: (§1)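 HeLa cells (5 × 10⁵, DMEM + 10% FBS, 37 °C, 5% CO₂, ≤30 passages) seeded overnight, then treated 4 h with compound at single or graded concentrations (0.1% v/v DMSO final). RIPA lysates equalised by Bradford; SDS-PAGE and anti-CRBN/anti-VHL immunoblots; bands normalised to β-tubulin and expressed as % of mean DMSO vehicle. DC₅₀ from fit of band intensity versus log[concentration].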

[2] = biological target: T1, Protein cereblon/von Hippel-Lindau disease tumor suppressor; assay: Protac activity at VHL/CRBN in human HeLa cells assessed as pVHL19 protein abundance at 10 nM after 4 hrs by Western blot analysis relative to DMSO; outline: as §1
[3] = biological target: T1, Protein cereblon/von Hippel-Lindau disease tumor suppressor; assay: Protac activity at VHL/CRBN in human HeLa cells assessed as pVHL19 protein abundance at 1 uM after 4 hrs by Western blot analysis relative to DMSO
Outline: (§2)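 HeLa cells seeded overnight, then exposed to 1 µM compound (0.1% v/v DMSO final) over a time course. Cells were DPBS-washed and RIPA-lysed with protease inhibitors and benzonase; equal protein was loaded. Immunoblots for CRBN and VHL isoforms were quantified against β-tubulin and reported relative to the averaged 0.1% DMSO vehicle.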

[4] = biological target: T1, Protein cereblon/von Hippel-Lindau disease tumor suppressor; assay: Protac activity at VHL/CRBN in human HeLa cells assessed as pVHL30 protein abundance at 10 nM after 4 hrs by Western blot analysis relative to DMSO; outline: as §1
[5] = biological target: T1, Protein cereblon/von Hippel-Lindau disease tumor suppressor; assay: Protac activity at VHL/CRBN in human HeLa cells assessed as pVHL30 protein abundance at 1 uM after 4 hrs by Western blot analysis relative to DMSO; outline: as §2
[6] = biological target: T1, Protein cereblon/von Hippel-Lindau disease tumor suppressor; assay: Protac activity at VHL/CRBN in human HeLa cells assessed as induction of VHL degradation at 1 uM after 4 hrs by Western blot analysis; outline: as §1
[7] = biological target: T1, Protein cereblon/von Hippel-Lindau disease tumor suppressor; assay: Protac activity at VHL/CRBN in human HeLa cells assessed as CRBN protein abundance at 1 uM after 4 hrs by Western blot analysis relative to DMSO; outline: as §2
[8] = biological target: T1, Protein cereblon/von Hippel-Lindau disease tumor suppressor; assay: Protac activity at VHL/CRBN in human HeLa cells assessed as CRBN protein abundance after 4 hrs by Western blot analysis relative to DMSO
Outline: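 HeLa cells (DMEM, 10% FBS, penicillin/streptomycin, L-glutamine; 37 °C, 5% CO2) seeded at 5 × 10⁵ per well overnight, then treated in 0.1% v/v final DMSO. Cells were lysed in RIPA with protease inhibitors and benzonase, and equal protein was run on SDS-PAGE/nitrocellulose blots probed with anti-CRBN. Bands were normalised to β-tubulin and expressed relative to mean 0.1% DMSO vehicle.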

[9] = biological target: T1, Protein cereblon/von Hippel-Lindau disease tumor suppressor; assay: Protac activity at VHL/CRBN in HEK293 cells assessed as CRBN protein abundance at 1 uM after 4 hrs by Western blot analysis relative to DMSO
Outline: (§3)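 HEK293 cells (DMEM, 10% FBS, penicillin/streptomycin, L-glutamine; 37 °C, 5% CO2; ≤30 passages) seeded at 1 × 10⁶ per well overnight, then treated with compound at 0.1% v/v final DMSO. Cells were lysed in RIPA with protease inhibitors and benzonase, then clarified. Equal Bradford-quantified protein was immunoblotted for CRBN/VHL. Bands were normalised to β-tubulin and expressed as % of mean 0.1% DMSO vehicle.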

[10] = biological target: T1, Protein cereblon/von Hippel-Lindau disease tumor suppressor; assay: Protac activity at VHL/CRBN in HEK293 cells assessed as CRBN protein abundance at 1 uM after 24 hrs by Western blot analysis relative to DMSO; outline: as §3
[11] = biological target: T1, Protein cereblon/von Hippel-Lindau disease tumor suppressor; assay: Protac activity at VHL/CRBN in HEK293 cells assessed as pVHL30 protein abundance at 1 uM after 24 hrs by Western blot analysis relative to DMSO; outline: as §3
[12] = biological target: T1, Protein cereblon/von Hippel-Lindau disease tumor suppressor; assay: Protac activity at VHL/CRBN in HEK293 cells assessed as CRBN protein abundance after 4 hrs by Western blot analysis relative to DMSO; outline: as §3
[13] = biological target: T1, Protein cereblon/von Hippel-Lindau disease tumor suppressor; assay: Protac activity at VHL/CRBN in HEK293 cells assessed as pVHL30 protein abundance at 1 uM after 4 hrs by Western blot analysis relative to DMSO; outline: as §3
[14] = biological target: T1, Protein cereblon/von Hippel-Lindau disease tumor suppressor; assay: Protac activity at VHL/CRBN in HEK293 cells assessed as pVHL19 protein abundance at 1 uM after 4 hrs by Western blot analysis relative to DMSO; outline: as §3
[15] = biological target: T1, Protein cereblon/von Hippel-Lindau disease tumor suppressor; assay: Protac activity at VHL/CRBN in human HeLa cells assessed as pVHL30 protein abundance at 1 uM after 24 hrs by Western blot analysis relative to DMSO; outline: as §2
[16] = biological target: T1, Protein cereblon/von Hippel-Lindau disease tumor suppressor; assay: Protac activity at VHL/CRBN in HEK293 cells assessed as pVHL30 protein abundance after 4 hrs by Western blot analysis relative to DMSO; outline: as §3
[17] = biological target: T1, Protein cereblon/von Hippel-Lindau disease tumor suppressor; assay: Protac activity at VHL/CRBN in human HeLa cells assessed as pVHL19 protein abundance after 4 hrs by Western blot analysis relative to DMSO; outline: as §1
[18] = biological target: T1, Protein cereblon/von Hippel-Lindau disease tumor suppressor; assay: Protac activity at VHL/CRBN in HEK293 cells assessed as pVHL19 protein abundance after 4 hrs by Western blot analysis relative to DMSO; outline: as §3
[19] = biological target: T1, Protein cereblon/von Hippel-Lindau disease tumor suppressor; assay: Protac activity at VHL/CRBN in human HeLa cells assessed as CRBN protein abundance at 1 uM after 24 hrs by Western blot analysis relative to DMSO; outline: as §2
[20] = biological target: T1, Protein cereblon/von Hippel-Lindau disease tumor suppressor; assay: Protac activity at VHL/CRBN in human HeLa cells assessed as pVHL30 protein abundance after 4 hrs by Western blot analysis relative to DMSO; outline: as §1
[21] = biological target: T1, Protein cereblon/von Hippel-Lindau disease tumor suppressor; assay: Protac activity at VHL/CRBN in HEK293 cells assessed as pVHL19 protein abundance at 1 uM after 24 hrs by Western blot analysis relative to DMSO; outline: as §3
[22] = biological target: T1, Protein cereblon/von Hippel-Lindau disease tumor suppressor; assay: Protac activity at VHL/CRBN in human HeLa cells assessed as pVHL19 protein abundance at 1 uM after 24 hrs by Western blot analysis relative to DMSO; outline: as §2
[23] = biological target: T1, Protein cereblon/von Hippel-Lindau disease tumor suppressor; assay: Protac activity at VHL/CRBN in human HeLa cells assessed as induction of CRBN degradation at 1 uM after 4 hrs by Western blot analysis relative to control; outline: as §1

T1 sequence (P40337 whole entry, looked up): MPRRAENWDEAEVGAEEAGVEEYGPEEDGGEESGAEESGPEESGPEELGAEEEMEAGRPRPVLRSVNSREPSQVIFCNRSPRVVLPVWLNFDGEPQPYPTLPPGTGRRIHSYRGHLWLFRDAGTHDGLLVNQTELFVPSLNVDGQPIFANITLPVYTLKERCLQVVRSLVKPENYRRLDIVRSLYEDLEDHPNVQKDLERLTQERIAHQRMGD
T1 sequence (Q96SW2 whole entry, looked up): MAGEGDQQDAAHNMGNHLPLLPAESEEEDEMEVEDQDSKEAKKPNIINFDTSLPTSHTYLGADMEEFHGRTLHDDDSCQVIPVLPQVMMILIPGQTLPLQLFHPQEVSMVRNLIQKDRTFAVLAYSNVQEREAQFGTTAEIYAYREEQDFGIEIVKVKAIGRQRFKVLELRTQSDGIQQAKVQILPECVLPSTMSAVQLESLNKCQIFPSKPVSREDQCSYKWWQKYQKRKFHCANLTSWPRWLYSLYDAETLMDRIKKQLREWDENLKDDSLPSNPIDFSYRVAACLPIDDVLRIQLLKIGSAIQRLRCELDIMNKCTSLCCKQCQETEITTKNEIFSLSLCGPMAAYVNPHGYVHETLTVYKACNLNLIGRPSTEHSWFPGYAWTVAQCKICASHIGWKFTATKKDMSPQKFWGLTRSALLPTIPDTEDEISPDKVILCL

Activity [1] [%] | Activity [2] [%] | Activity [3] [%] | Activity [4] [%] | Activity [5] [%] | Activity [6] | Activity [7] [%] | SMILES | also measured
81 | 92 | 103 | 53 | 95 | inactive | 94 | Cc1ncsc1-c1ccc(CNC(=O)[C@@H]2C[C@@H](O)CN2C(=O)[C@@H](NC(=O)COCCOCCOCCOCCOCC(=O)NCCNc2cccc3c2C(=O)N(C2CCC(=O)NC2=O)C3=O)C(C)(C)C)cc1 (some centres undefined) | –
91 | 98 | 103 | 67 | 101 | inactive | 94 | Cc1ncsc1-c1ccc(CNC(=O)[C@@H]2C[C@@H](O)CN2C(=O)[C@@H](NC(=O)COCCOCCOCCOCC(=O)NCCNc2cccc3c2C(=O)N(C2CCC(=O)NC2=O)C3=O)C(C)(C)C)cc1 (some centres undefined) | –
78 | 87 | 121 | 75 | 104 | inactive | 71 | Cc1ncsc1-c1ccc(CNC(=O)[C@@H]2C[C@@H](O)CN2C(=O)[C@@H](NC(=O)C2(F)CC2)C(C)(C)SCCOCCOCCOCC(=O)NCCNc2cccc3c2C(=O)N(C2CCC(=O)NC2=O)C3=O)cc1 (some centres undefined) | –
82 | 99 | 95 | 54 | 91 | inactive | 91 | Cc1ncsc1-c1ccc(CNC(=O)[C@@H]2C[C@@H](O)CN2C(=O)[C@@H](NC(=O)COCCOCCOCCOCCOCCOCCOCCOCCOCC(=O)NCCNc2cccc3c2C(=O)N(C2CCC(=O)NC2=O)C3=O)C(C)(C)C)cc1 (some centres undefined) | –
85 | 93 | 97 | 80 | 96 | inactive | 86 | Cc1ncsc1-c1ccc(CNC(=O)[C@@H]2C[C@@H](O)CN2C(=O)[C@@H](NC(=O)COCCOCCOCCOCCOCCOCC(=O)NCCNc2cccc3c2C(=O)N(C2CCC(=O)NC2=O)C3=O)C(C)(C)C)cc1 (some centres undefined) | –
91 | 94 | 102 | 104 | 89 | inactive | 91 | Cc1ncsc1-c1ccc(CNC(=O)[C@@H]2C[C@@H](O)CN2C(=O)[C@@H](NC(=O)COCCOCCOCC(=O)NCCNc2cccc3c2C(=O)N(C2CCC(=O)NC2=O)C3=O)C(C)(C)C)cc1 (some centres undefined) | –
94 | 97 | 115 | 76 | 113 | inactive | 71 | Cc1ncsc1-c1ccc(CNC(=O)[C@@H]2C[C@@H](O)CN2C(=O)[C@@H](NC(=O)C2(F)CC2)C(C)(C)C)c(OCCOCCOCCOCC(=O)NCCNc2cccc3c2C(=O)N(C2CCC(=O)NC2=O)C3=O)c1 (some centres undefined) | –
38 | 95 | 100 | 95 | 87 | inactive | 34 | O=C1CCC(N2C(=O)c3cccc(NCCOCCOCCNc4cccc5c4C(=O)N(C4CCC(=O)NC4=O)C5=O)c3C2=O)C(=O)N1 (centres undefined) | Activity [8]: 40%; Activity [9]: 37%; Activity [10]: 25%; Activity [11]: 96%; Activity [12]: 52%; Activity [13]: 99%; Activity [14]: 97%; Activity [15]: 102%; Activity [16]: 95%; Activity [17]: 104%; Activity [18]: 94%; Activity [19]: 29%; Activity [20]: 109%; Activity [21]: 99%; Activity [22]: 107%
82 | 93 | 117 | 53 | 114 | inactive | 81 | Cc1ncsc1-c1ccc(CNC(=O)[C@@H]2C[C@@H](O)CN2C(=O)[C@@H](NC(=O)C2(F)CC2)C(C)(C)SCCCCC(=O)NCCNc2cccc3c2C(=O)N(C2CCC(=O)NC2=O)C3=O)cc1 (some centres undefined) | –
80 | 100 | 134 | 64 | 126 | inactive | 95 | Cc1ncsc1-c1ccc(CNC(=O)[C@@H]2C[C@@H](O)CN2C(=O)[C@@H](NC(=O)C2(F)CC2)C(C)(C)C)c(OCCCCC(=O)NCCNc2cccc3c2C(=O)N(C2CCC(=O)NC2=O)C3=O)c1 (some centres undefined) | –
87 | 97 | 97 | 0 | 1 | inactive | 103 | Cc1ncsc1-c1ccc(CNC(=O)[C@@H]2C[C@@H](O)CN2C(=O)[C@@H](NC(=O)COCCOCCOCCOCCOCCOCC(=O)N[C@H](C(=O)N2C[C@H](O)C[C@H]2C(=O)NCc2ccc(-c3scnc3C)cc2)C(C)(C)C)C(C)C)cc1 | Activity [8]: 99%; Activity [9]: 102%; Activity [10]: 109%; Activity [11]: 3%; Activity [12]: 100%; Activity [13]: 1%; Activity [14]: 95%; Activity [15]: 11%; Activity [16]: 6%; Activity [17]: 100%; Activity [18]: 95%; Activity [19]: 118%; Activity [20]: 0%; Activity [21]: 99%; Activity [22]: 122%
86 | 89 | 103 | 76 | 77 | inactive | 46 | Cc1ncsc1-c1ccc(CNC(=O)[C@@H]2C[C@@H](O)CN2C(=O)[C@@H](NC(=O)C2(F)CC2)C(C)(C)C)c(OCCOCCOCCOCCOCCOCC(=O)NCCNc2cccc3c2C(=O)N(C2CCC(=O)NC2=O)C3=O)c1 (some centres undefined) | Activity [23]: 54%
75 | 101 | 100 | 50 | 75 | inactive | 65 | Cc1ncsc1-c1ccc(CNC(=O)[C@@H]2C[C@@H](O)CN2C(=O)[C@@H](NC(=O)COCCCCCCOCC(=O)NCCNc2cccc3c2C(=O)N(C2CCC(=O)NC2=O)C3=O)C(C)(C)C)cc1 (some centres undefined) | –
82 | 89 | 112 | 87 | 110 | inactive | 68 | Cc1ncsc1-c1ccc(CNC(=O)[C@@H]2C[C@@H](O)CN2C(=O)[C@@H](NC(=O)C2(F)CC2)C(C)(C)SCCOCCOCCOCCOCCOCC(=O)NCCNc2cccc3c2C(=O)N(C2CCC(=O)NC2=O)C3=O)cc1 (some centres undefined) | –
